# Hits are enriched below; roughly 2.6% of the tested compounds scored in any of these assays.
# Platelet DG rel: inhibitors of platelet dense granule secretion, primary screen, cell-based, MLPCN, human platelets | human platelet-rich plasma, SFLLRN dense granule ATP release, luminescence | inhibition, %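 (compounds screened at 7.5 µM in platelet-rich plasma)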 | hit rate 0.22% among 300,000;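 active = mean replicate score, as percent of positive control, at or above 50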
# VLA-4 inh: inhibition in human VLA-4 binding assay, primary screen, VLA-4 allosteric modulator project, MLPCN library, flow cytometry, VLA-4 expressing cells. hit rate 0.2% among 330,000. Integrin alpha-4 (Homo sapiens), P13612. AID 2557, 2010. inhibition, % (about 7 µM as worked out from the volumes in the protocol). ligand binding flow cytometry; in the data active = inhibition above about 50%
# TAAR1 ag: human TAAR1 agonists, primary screen, Fluo-8 calcium fluorescence, CHO RD-HGA16 cells | Trace amine-associated receptor 1 (Homo sapiens), Q96RJ0 | vehicle wells 0%, saturating PEA agonist 100% | activation, % at 3 µM | hit rate 0.99% among 360,000 | AID 624467, 2012;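 active = activation above the mean activation of all test compounds in the run plus 3 SD, cut at about 38% in these data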
# Target sequence (Q96RJ0 whole entry, looked up): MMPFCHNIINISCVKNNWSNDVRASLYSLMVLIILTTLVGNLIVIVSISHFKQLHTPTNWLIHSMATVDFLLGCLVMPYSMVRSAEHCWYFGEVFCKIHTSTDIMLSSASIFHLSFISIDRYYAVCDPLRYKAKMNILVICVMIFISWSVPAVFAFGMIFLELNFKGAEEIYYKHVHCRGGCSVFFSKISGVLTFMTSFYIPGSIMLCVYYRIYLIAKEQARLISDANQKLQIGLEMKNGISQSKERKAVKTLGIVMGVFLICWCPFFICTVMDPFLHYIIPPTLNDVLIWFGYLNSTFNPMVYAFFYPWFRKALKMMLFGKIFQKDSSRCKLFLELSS
#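 test system = CHO RD-HGA16 cells carrying human TAAR1 plus Gα16 | schedule = 17-24 h seeding, 75 min 37 °C dye, 30 min RT | compound dosing = 3 µM single concentration | control set = DMSO and PEA EC100 | replicates = n 1 | signal = Fluo-8 fluorescence, 5 s baseline then 140 s kinetic read | measure = percent activation vs PEA EC100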
# Rce1 inh: yeast Rce1p protease inhibitors, primary screen, biochemical, fluorescence, cell-free homogeneous; hit rate 0.27% among 290,000; AID 2563, 2010; calls only; yeast membranes, quenched prenylated peptide cleavage fluorescence; CAAX prenyl protease 2 (Saccharomyces cerevisiae (strain ATCC 204508 / S288c)), Q03530;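 active = fall in fluorescence gain of 50% or more versus controls, with final raw signal at or below 3038400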;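 also: plate controls were neutral control wells for no effect and wells lacking membranes for full effect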
# Target sequence (Q03530 whole entry, looked up): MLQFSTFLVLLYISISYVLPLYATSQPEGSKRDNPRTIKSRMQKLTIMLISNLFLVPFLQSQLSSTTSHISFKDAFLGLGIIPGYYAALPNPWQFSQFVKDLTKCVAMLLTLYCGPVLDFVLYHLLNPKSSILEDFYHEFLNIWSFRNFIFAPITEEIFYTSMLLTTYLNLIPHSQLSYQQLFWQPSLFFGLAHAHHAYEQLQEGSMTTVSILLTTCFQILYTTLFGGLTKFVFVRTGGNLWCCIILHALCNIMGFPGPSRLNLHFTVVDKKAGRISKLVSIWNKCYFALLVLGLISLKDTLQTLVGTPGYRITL
# TAAR1 antag: human TAAR1 antagonists, primary screen, Fluo-8 calcium fluorescence, CHO RD-HGA16 cells; AID 624466, 2012; Trace amine-associated receptor 1 (Homo sapiens), Q96RJ0; inhibition, % at 3 µM; hit rate 1.5% among 360,000; antagonist;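 active = inhibition above a per-plate cutoff, the mean inhibition of test compounds on that plate plus 3 SD, cut at about 49% in these data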;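 also: 0% = DMSO plus EC80 beta-PEA response and 100% = DMSO alone without agonist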
#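 Material: CHO RD-HGA16 cells bearing hTAAR1; compound dosing: one-point dosing, 3 µM nominal final; schedule: dye loading 75 min at 37 °C, then 30 min room temperature; measured by: calcium fluorescence with Fluo-8; control set: vehicle and agonist controls; replication: n of 1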
# VLA-4 mod pick: retest of VLA-4 allosteric modulators, confirmation, cell-based, cherry-picked plates, U937, HUTS-21 LIBS antibody. shares compounds with VLA-4 inh. U937 cells, HUTS-21 LIBS mAb binding, flow cytometry; LDV ligand present at threefold Kd. inhibition, % at 6.7 µM. hit rate 2% among 1,300. AID 2813, 2010; in the data active = inhibition above about 40%;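 also: 0% = ligand without compound and 100% = no ligand background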
# * marks the source's active call; other numbers are inactive results; i = inactive; · = no result given.
SMILES,Platelet DG rel,VLA-4 inh,TAAR1 ag,Rce1 inh,TAAR1 antag,VLA-4 mod pick
CC(C)(C)c1ccc(NC(=O)CCNC(=O)c2ccco2)cc1,-1.9,49.8*,2.2,i,14.4,5.4
O=C(COC(=O)c1ccccc1Br)NCC1CCCCC1,·,1.1,0.2,·,-2.3,-21.6
c1ccc(CCC2CCCCN2Cc2nc(C3CC3)no2)cc1 (centres undefined),-1.0,44.5,9.5,i,4.2,-15.1
CN1CCC(N(C)S(=O)(=O)c2ccc(NC(=O)COc3ccc(F)cc3)cc2)CC1,19.7,50.2*,6.8,i,-0.6,12.6
CCN(C[C@H]1N[C@@](CC)(C(=O)OC)[C@H]2C(=O)N(C)C(=O)[C@@H]12)C(=O)c1ccccc1,·,-10.5,1.3,·,-4.7,·
Cc1ccc([N+](=O)[O-])cc1N(CC(=O)N1CCCCC1)S(C)(=O)=O,1.7,52.6*,10.0,i,0.8,-3.5
COc1ccc(-n2c(Cc3cc(=O)[nH]c(=O)[nH]3)nnc2SCc2ccccc2)cc1,8.2,51.1*,·,i,·,4.7
O=C(Cn1c(=O)oc2ccccc21)Nc1ccc(Cl)cc1,0.0,27.4,-0.1,i,4.0,·
Cc1ccc(-n2nc3c(=O)n(CCCC(=O)NCC(C)c4ccccc4)nc(C)c3c2C)cc1 (centres undefined),5.3,15.2,15.8,i,-44.0,·
Cc1ccc(O)c(N=Nc2nccs2)c1,·,-11.4,11.6,·,-29.9,·
COc1ccccc1NC(=O)Cc1csc(NC(=S)Nc2ccccc2)n1,1.5,3.1,23.6,i,37.2,·
Cc1c(N(C(=O)c2cc(=O)[nH]c3ccccc23)C(C)C)c(=O)n(-c2ccccc2)n1C,-6.5,10.5,-0.6,i,14.7,0.0
CCOc1ncccc1C(=O)Nc1cccc(-c2nnc3n2CCCCC3)c1,-9.3,68.5*,2.7,i,-4.0,0.3
O=C(c1ccncc1)N1CCN(C(=O)c2ccco2)CC1,-1.4,-1.4,3.7,i,-13.1,·
CN(Cc1ccccc1)C(=O)c1ccc(NC(=O)Cc2ccc(NC(=O)C3CCN(S(=O)(=O)c4cccc([N+](=O)[O-])c4)CC3)cc2)cc1,·,·,2.8,·,-7.2,·
O=C(Nc1ccc(C(=O)N2CCCCC2)cc1)c1ccccc1,·,·,3.9,·,-9.7,·
O=S(=O)(Nc1ccncc1)c1ccccc1,3.8,4.1,-0.4,i,3.0,·
CCn1c(=N)n(CC(O)c2cccs2)c2ccccc21 (centres undefined),2.2,41.2,3.7,i,8.0,2.1
O=C(Nc1ccc(F)cc1)NC1(C(=O)NCc2ccco2)CCCCC1,8.4,51.9*,1.8,i,-3.0,4.4
CO/N=C/C(=N\Nc1ccc(OC)cc1)C(=O)c1ccc(OC)cc1,11.8,91.0*,-0.3,i,15.7,-1.1
COc1ccc(C#Cc2ccc3c(c2)c(=O)c2ccccc2n3C)cc1,8.9,-12.8,5.9,i,-0.9,·
Fc1ccc2nc(Nc3nc4c(F)cccc4s3)sc2c1,-5.3,53.1*,2.8,i,-8.3,0.5
Nc1nonc1-n1nnc(C(=O)N/N=C/c2cccc(Cl)c2)c1-c1cccs1,1.9,-3.8,7.4,i,10.8,·
COC(=O)[C@]1(Cc2ccccc2)N[C@H](CN(C)S(=O)(=O)c2ccc(C(C)(C)C)cc2)[C@@H]2C(=O)N(Cc3ccccc3)C(=O)[C@@H]21,·,-15.8,0.3,·,-17.6,-6.2
Cc1cc2c(cc1C)C(c1cccc(F)c1)CC(=O)N2 (centres undefined),-1.0,-0.3,4.3,i,0.8,-3.9
SMILES,Platelet DG rel,VLA-4 inh,TAAR1 ag,Rce1 inh,TAAR1 antag,VLA-4 mod pick
CCN1C(=O)c2ccc(C(=O)Nc3nccs3)cc2C1=O,-2.1,0.0,3.2,i,17.1,·
OCCNc1ncnc2c1nnn2Cc1ccccc1,6.7,·,1.7,i,-17.2,·
COc1ccc(S(=O)(=O)N2CCSC2C)cc1C (centres undefined),0.4,-4.9,1.8,i,-17.0,·
COc1ccccc1-c1sc2ccccc2c1-c1ccc(OCCN2CCOCC2)cc1,·,·,1.4,·,3.3,0.0
CC(=O)Oc1cccc(Nc2ncnc3ccccc23)c1,-8.1,15.9,3.2,i,-8.3,·
COc1ccc(N(CC(=O)Nc2cccc(C)c2)S(=O)(=O)c2c(C)n[nH]c2C)cc1,-6.3,42.9,5.7,i,14.4,·
COc1cc2c(cc1NC(=O)Nc1ccc(C)cc1)oc1ccccc12,-6.8,8.4,2.1,i,5.2,·
N#C/C(=C\c1cc(Cl)c(OCc2ccc(Cl)cc2)c(Cl)c1)C(N)=O,1.0,2.5,·,i,·,·
Cc1cccc(N(C)S(=O)(=O)c2ccc3c(c2)C(C)(C)C(=O)N3C)c1,3.8,-16.4,-1.9,i,27.3,-2.1
COc1cccc(OC)c1C(=O)Nc1cccc(NC(=O)c2cccs2)c1,3.4,0.4,4.8,i,2.2,·
COc1ccc(-c2sc3ccccc3c2-c2ccc(OCCN(C)C)cc2)cc1,·,67.0*,11.3,·,47.0,44.4*
CCOc1ccc(NS(=O)(=O)c2cccc(C(=O)N3CCN(C/C=C/c4ccccc4)CC3)c2)cc1,·,·,9.7,·,33.0,·
COc1ccc(C(=O)COC(=O)c2sc(C)nc2C)cc1OC,·,4.5,17.0,·,12.3,·
CC12CCC3c4ccc(O)cc4CCC3C1CCC2=O (centres undefined),·,54.5*,5.2,·,19.9,12.2
Cn1c(Sc2nc3ccccc3n2C)nc2ccccc21,0.6,68.1*,8.6,i,-4.1,5.7
O=c1nccc(N/N=C/c2ccccc2)[nH]1,37.2,-0.3,34.5,i,0.3,·
Cn1c(-c2cccc(Br)c2)cnc1NCc1ccccc1O,-12.4,1.8,0.8,i,29.0,·
CC(C)[C@H](NC(=O)N1c2ccccc2NC(=O)[C@@H]1C(C)C)C(=O)N[C@@H](Cc1ccccc1)C(=O)O,4.4,64.3*,3.4,i,-8.7,9.7
O=C(Nc1cccc(Cl)c1)OCc1cnc(Cl)s1,2.7,2.1,3.4,i,-2.5,12.6
CN1C(=O)/C(=N\OC(=O)c2cccc3ccccc23)c2ccccc21,-2.3,66.0*,18.7,i,10.9,0.0

# High-throughput results as filed in PubChem.
